# The source made the active and inactive calls. The rule behind the calls is not given here.
# Legend:
# [1] = test system: Saccharomyces cerevisiae; experiment: Toxicity against wild type yeast MDY326 assessed as 2 fold reduction of cell growth; assay type: organism-based; settings: in vivo
# In short: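 Wild-type cells (pdr5Δ snq2Δ) grown 18–24 h at 30°C in YPD with serially diluted compound; OD490 read; value is concentration giving 2-fold growth inhibition versus DMSO.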
# [2] = test system: Saccharomyces cerevisiae; experiment: Growth inhibition of yeast MDY330 carrying temperature sensitive allele of clathrin heavy chain gene assessed as cell growth at 25 uM relative to wild-type; assay type: functional; design: scale not given: the % may be the effect or the level left
# [3] = test system: Saccharomyces cerevisiae; experiment: Effect on localization of chitin synthase Chs3p in CHS6 deficient yeast MDY335 assessed as induction of chitin bud scars at 25 uM by fluorescence microscopy; assay type: functional, organism-based
# In short: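 chs6Δ cells (pdr5Δ snq2Δ background) grown overnight at 30°C in YPD with 25 μM compound or DMSO; cells mixed 1:1 with 2.5 mM calcofluor white in YPD for 10 min, washed twice, chitin rings scored by fluorescence microscopy.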
# [4] = test system: Saccharomyces cerevisiae; experiment: Growth inhibition of wild type yeast MDY326 assessed as cell growth at 25 uM; assay type: functional; design: scale not given: the % may be the effect or the level left
# In short: (§1)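 Overnight cultures (pdr5Δ snq2Δ background) diluted to OD600 0.0003 in YPD, given serially diluted compound in 30-μl cultures, grown 18–24 h at 30°C humidified; OD490 read after vortexing; growth expressed as fold inhibition relative to the same strain with DMSO.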
# [5] = test system: Saccharomyces cerevisiae; experiment: Growth inhibition of gga1/2 deficient yeast MDY327 cells assessed as cell growth at 25 uM relative to wild-type; assay type: functional; design: scale not given: the % may be the effect or the level left
# [6] = test system: Saccharomyces cerevisiae; experiment: Growth inhibition of apl2/4 deficient yeast MDY334 cells assessed as cell growth at 25 uM relative to wild-type; assay type: functional; design: scale not given: the % may be the effect or the level left
# [7] = test system: Saccharomyces cerevisiae; experiment: Toxicity against wild type yeast MDY326 assessed as 2 fold reduction of cell growth at 130 uM; assay type: organism-based; settings: in vivo
# [8] = test system: Saccharomyces cerevisiae; experiment: Toxicity against wild type yeast MDY326 assessed as 2 fold reduction of cell growth at 95 uM; assay type: organism-based; settings: in vivo
# In short: (§2)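 Wild-type strain MDY326 (pdr5Δ snq2Δ) diluted to OD600 0.0003 in YPD, compound serially diluted into 30 μl cultures, grown 18–24 h at 30°C humidified; OD490 read after vortexing, normalized to untreated/DMSO wells; value is the concentration producing 2-fold growth inhibition.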
# [9] = test system: Saccharomyces cerevisiae; experiment: Effect on maturation of alpha-factor2 in gga2delta containing yeast MDY380; assay type: functional, organism-based
# In short: (§3)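 Yeast grown at 30°C to OD600 0.2 in YPD with compound (25 μM) or DMSO, washed twice in SCMG containing 50 μM compound, pulse-labeled 10 min with [35S]methionine (50 μCi per OD600), chased 30 min in YPD, stopped with NaF/NaN3 (10 mM final); secreted α-factor immunoprecipitated from medium, resolved by SDS/PAGE and autoradiography; DMSO-treated and wild-type (MDY326) cells as reference.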
# [10] = test system: Saccharomyces cerevisiae; experiment: Effect on maturation of alpha-factor2 in yeast MDY330 carrying temperature sensitive allele of clathrin heavy chain gene; assay type: functional, organism-based; in short: as §3
# [11] = test system: Saccharomyces cerevisiae; experiment: Toxicity against wild type yeast MDY326 assessed as 2 fold reduction of cell growth at 150 uM; assay type: organism-based; settings: in vivo; in short: as §2
# [12] = test system: Saccharomyces cerevisiae; experiment: Toxicity against wild type yeast MDY326 assessed as 2 fold reduction of cell growth at 14 uM; assay type: organism-based; settings: in vivo; in short: as §2
# [13] = test system: Saccharomyces cerevisiae; experiment: Inhibition of maturation of alpha-factor2 in gga2delta containing yeast MDY380 at 25 uM; assay type: functional, organism-based
# In short: (§4)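 Cells treated overnight with 25 μM compound or DMSO in YPD to OD600 0.2, washed in SCMG with 50 μM compound, labeled 10 min with [35S]methionine, chased 30 min; α-factor immunoprecipitated from medium, SDS/PAGE and autoradiography.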
# [14] = test system: Saccharomyces cerevisiae; experiment: Inhibition of maturation of alpha-factor2 in wild type yeast MDY326 at 25 uM; assay type: functional, organism-based; in short: as §4
# [15] = test system: Saccharomyces cerevisiae; experiment: Growth inhibition of gga1/2delta containing yeast MDY327; assay type: functional, organism-based; in short: as §1
# [16] = test system: Saccharomyces cerevisiae; experiment: Growth inhibition of wild type yeast MDY326 cells upto 300 uM; assay type: functional, organism-based; in short: as §1
# [17] = test system: Saccharomyces cerevisiae; experiment: Growth inhibition of AP1 deficient yeast MDY334 cells upto 300 uM; assay type: functional, organism-based; in short: as §1
# [18] = test system: Saccharomyces cerevisiae; experiment: Growth inhibition of gga1/2delta containing yeast MDY327 carrying wild type SNQ2 and PDR5 gene; assay type: functional, organism-based
# [19] = test system: Saccharomyces cerevisiae; experiment: Degradation of Ste3p receptor in wild type yeast MDY326 cells by pulse-chase immunoprecipitation; assay type: functional, organism-based
# In short: (§5)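 Cells grown at 30°C to OD600 0.2 in YPD with DMSO or compound, washed twice in SCMG containing 50 μM compound, pulse-labeled 10 min with [35S]methionine (50 μCi per OD600), chased in YPD; samples stopped with NaF/NaN3 (10 mM final) at set chase points; Ste3p immunoprecipitated from lysates, SDS/PAGE and autoradiography.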
# [20] = test system: Saccharomyces cerevisiae; experiment: Degradation of Ste3p receptor in gga2delta containing yeast MDY380 by pulse-chase immunoprecipitation; assay type: functional, organism-based; in short: as §5
# [21] = test system: Saccharomyces cerevisiae; experiment: Degradation of Ste3p receptor in yeast MDY330 carrying temperature sensitive allele of clathrin heavy chain gene by pulse-chase immunoprecipitation; assay type: functional, organism-based; in short: as §5
# [22] = test system: Saccharomyces cerevisiae; experiment: Effect on maturation of alkaline phosphatase in wild type yeast SEY6210 at 25 uM by pulse-chase immunoprecipitation; assay type: functional, organism-based
# In short: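 SEY6210 grown overnight with 25 μM compound or DMSO, pulse-labeled 5 min with [35S]methionine, chase started by adding yeast extract/cysteine/methionine; ALP immunoprecipitated from lysates at chase points; precursor and mature forms resolved by SDS/PAGE and autoradiography; apl6Δ strain run in parallel.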
# [23] = test system: Saccharomyces cerevisiae; experiment: Effect on maturation of carboxyl peptidase S in wild type yeast MDY326 assessed as delay in maturation at 25 uM by pulse-chase immunoprecipitation; assay type: functional
# In short: (§6)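 Cells grown overnight in YPD with 25 μM compound or DMSO, labeled 10 min with [35S]methionine, chase started by adding yeast extract/cysteine/methionine; CPS immunoprecipitated at chase points; precursor versus mature forms compared by SDS/PAGE and autoradiography.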
# [24] = test system: Saccharomyces cerevisiae; experiment: Prevention of maturation of carboxyl peptidase S in gga1/2 deficient yeast MDY327 assessed as delay in maturation at 25 uM by pulse-chase immunoprecipitation; assay type: functional, organism-based; in short: as §6
SMILES,Activity [2] [%],Activity [3],Activity [4] [%],Activity [5] [%],Activity [6] [%],other results
CC(=O)c1ccc(N2CCN(Cc3ccc(Cl)cc3)CC2)cc1,,,,,,Activity [1]: Non-toxic
CC1(C(=O)NC(=S)NNC(=O)c2cccnc2)CCCCC1,70,inactive,70,<50,70,
Cl.N=c1n(Cc2ccccc2)c2ccccc2n1CC(O)COc1ccccc1 (stereo not drawn),50,inactive,70,<50,50,
CC(=O)c1ccc(N2CCN(CC3CCCC3)CC2)cc1,,,,,,Activity [7]: Toxic
COC(=O)c1ccccc1/N=C/c1c(O)c(Br)cc2oc3c(c12)CCCC3,<50,inactive,70,<50,50,
CC(=O)c1ccc(N2CCN(Cc3cccc(F)c3)CC2)cc1,,,,,,Activity [8]: Toxic
O=C1/C(=C\c2ccc(-c3cccc(Cl)c3)o2)SC(=S)N1CCS(=O)(=O)O,,,,,,Activity [9]: inactive; Activity [10]: inactive
CC(=O)c1ccc(N2CCN(CC3=CCCCC3)CC2)cc1,,,,,,Activity [11]: Toxic
COc1ccc(CN2CCN(Cc3cc(Br)ccc3O)CC2)cc1,,,,,,Activity [9]: inactive; Activity [10]: inactive
COc1ccc(CNC2C3CC4CC(C3)CC2C4)c2ccccc12 (stereo not drawn),70,inactive,70,<50,70,
CCN1CCN(c2ccc(C(C)=O)cc2F)CC1,,,,,,Activity [1]: Non-toxic
O=C1/C(=C/c2ccc(O)cc2)SC(=S)N1C1CCCCC1,<50,inactive,70,<50,50,
CCn1c2ccccc2c2cc(CNC3CCCC3)ccc21,70,inactive,70,<50,70,
CC(C)Cc1ccc(C(C)C(=O)N/N=C/c2ccc(N(C)C)cc2)cc1 (stereo not drawn),70,inactive,70,<50,70,
C/C=C(\C)CN1CCN(c2ccc(C(=O)O)cc2)CC1,,,,,,Activity [1]: Non-toxic
CC(=O)c1ccc(N2CCN(Cc3cccc(Cl)c3Cl)CC2)cc1,,,,,,Activity [12]: Toxic
CC(=O)c1ccc(N2CCN(Cc3ccccc3)CC2)cc1,,,,,,Activity [1]: Non-toxic

SMILES,Activity [2] [%],Activity [3],Activity [4] [%],Activity [5] [%],Activity [6] [%],other results
CC(=O)c1ccc(N2CCN(Cc3cc(F)ccc3F)CC2)cc1,50,Active,70,<50,70,Activity [13]: Active; Activity [14]: inactive
CC(=O)c1ccc(N2CCN(Cc3cccs3)CC2)cc1,,,,,,Activity [1]: Non-toxic
O=C1NC(=O)/C(=C\c2cccc(Cl)c2Cl)S1,70,inactive,70,50,70,
O=C(N/N=C/c1c[nH]c2ccccc12)c1cc(-c2ccc(Cl)cc2)n[nH]1,70,inactive,70,<50,70,
Cc1cc(S)n(-c2ccccc2)n1,50,inactive,70,<50,50,
CC(=O)c1ccc(N2CCN(Cc3cccc(F)c3F)CC2)cc1,,,,,,Activity [11]: Toxic
Cc1cc(O)c(C(C)C)cc1NS(=O)(=O)c1ccc(Cl)cc1,70,inactive,70,50,70,
CC(=O)c1ccc(N2CCN(Cc3ccsc3)CC2)cc1,,,,,,Activity [1]: Non-toxic
O=C(Nc1ccccc1)c1ccccc1/N=C/c1cc(Br)ccc1O,70,inactive,70,50,50,
COC(=O)Oc1c(Br)c(C)c2oc(=O)sc2c1Br,70,inactive,70,<50,70,
C/C=C(\C)CN1CCN(c2ccc(C(=O)OCC)cc2)CC1,,,,,,Activity [1]: Non-toxic
CC(=O)c1ccc(N2CCN(Cc3ccccc3C(F)(F)F)CC2)cc1,,,,,,Activity [1]: Non-toxic
C/C=C(\C)CN1CCN(c2ccc(C(C)=O)cc2)CC1,50,Active,70,<50,70,EC50 [15]: 4 µM; Activity [16]: inactive; Activity [17]: inactive; Activity [18]: Active; Activity [13]: Active; Activity [14]: inactive; Activity [19]: inactive; Activity [20]: inactive; Activity [21]: inactive; Activity [22]: inactive; Activity [23]: <2; Activity [1]: Non-toxic; Activity [24]: Active
c1ccc(CN2CCC(NCC(c3ccccc3)c3ccccc3)CC2)cc1,70,inactive,70,<50,70,
CC(=O)c1ccc(N2CCN(CC3CC3)CC2)cc1,,,,,,Activity [1]: Non-toxic
CC(=O)c1ccc(N2CCN(Cc3ccco3)CC2)cc1,50,Active,70,50,70,Activity [16]: inactive; Activity [17]: inactive; Activity [13]: Active; Activity [14]: inactive
CC(=O)c1ccc(N2CCN(Cc3ccccc3F)CC2)cc1,,,,,,Activity [11]: Toxic
